Among the data in ChEMBL document CHEMBL1275590, “Novel arylimidamides for treatment of visceral leishmaniasis” (Antimicrob Agents Chemother, 2010) are Activity, AUC and inhibition in vivo values, retold here.

Calls of active or inactive are those of the source.

The subject of data set [1] is Mus musculus. The data set can be described thus: Renal toxicity in BALB/c mouse assessed as blood urea nitrogen level in serum at 10 mg/kg/day, iv administered for five days (Rvb= 20 mg/dl). In kind it is organism-based. Further details: route intravenous. The settings on record: in vivo. The method in brief: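 Female BALB/c mice (n = 5 per dose), dosed once daily for 5 consecutive days p.o. (20 ml/kg) or i.v. (10 ml/kg) with compound in sterile water, prepared fresh daily under yellow light. Vehicle controls n = 5 per route. Clinical observations, body weights, serum chemistry and hematology on day 6 before necropsy; histopathology of formalin-fixed tissues. Chemistry analysed by one-way ANOVA with Dunnett's posttest.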

Data set [2] has as its system Mus musculus. Nature of the data set: Hepatotoxicity in BALB/c mouse assessed as AST level in serum at 150 mg/kg/day, po administered for five days (Rvb= 70 U/L). The settings on record: in vivo. In kind it is toxicity, organism-based. Further details: route oral.
Data set [3] deals with Mus musculus. The data set can be described thus: AUC (0 to infinity) in Swiss Webster mouse at 16.5 mg/kg, po by HPLC-MS/MS analysis. The settings on record: in vivo. In kind it is ADME, organism-based, Plasma. Further details: time infinity, dose 16.5 mg/kg, route oral. Put shortly: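 Male Swiss Webster mice, n = 3 per time point. For i.v., the compound was dissolved in sterile water, diluted 1:1 with 2× saline, and given as a tail-vein bolus over ~10–20 s. For p.o., it was given by gavage in sterile water. Dose volume was 5 ml/kg. Terminal plasma was taken from 5 min to 72 h and measured by HPLC-MS/MS (calibration 2.5–10,000 nM). Parameters came from noncompartmental analysis.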

Data set [4] concerns Mus musculus. Nature of the data set: Hepatotoxicity in BALB/c mouse assessed as AST level in serum at 10 mg/kg/day, iv administered for five days (Rvb= 65 U/L). It counts as toxicity, organism-based. Further details: route intravenous. The settings on record: in vivo.
The test system of data set [5] is Mus musculus. Nature of the data set: Hepatotoxicity in BALB/c mouse assessed as alkaline phosphatase in serum at 150 mg/kg/day, po administered for five days (Rvb= 129 U/L). In kind it is toxicity, organism-based. Further details: route oral. The settings on record: in vivo.
Data set [6] is described as follows: Induction of mutagenicity in Salmonella serovar Typhimurium TA 100 assessed as number of revertant colonies at 50 ug by Ames assay. The settings on record: in vivo. It counts as toxicity, Salmonella enterica subsp. enterica serovar Typhimurium. The method in brief:
(§1)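 Ames plate incorporation with S. Typhimurium TA98 and TA100, with or without Aroclor 1254-induced rat liver S9 (10% vol/vol). Compound was dissolved in sterile water and serially diluted to 1–500 μg/plate. Positive controls were 2-nitrofluorene and sodium azide without S9, and 2-aminoanthracene with S9; sterile water and DMSO served as vehicles. Revertant colonies and background lawn were scored. A mutagen was defined as a mean revertant count at least 2-fold over solvent control. Single experiment.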

Data set [7] concerns Leishmania donovani. Nature of the data set: Antileishmanial activity against Leishmania donovani promastigotes in po dosed BALB/c mouse assessed as inhibition of liver parasitemia. It counts as functional, organism-based. The method in brief:
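Murine VL model in L. donovani-infected mice. Compounds were dissolved in water and given i.p. or p.o. once daily for 5 days (4 days for one i.p. regimen). Liver parasitemia was compared with untreated controls by unpaired Student's t test, P ≤ 0.05.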

A short description of data set [8]: Induction of mutagenicity in Salmonella serovar Typhimurium TA 98 assessed as number of revertant colonies at 50 ug by Ames assay in presence of Aroclor 1254-induced rat liver S9 metabolic activation system. It counts as toxicity, subcellular, Salmonella enterica subsp. enterica serovar Typhimurium. Put shortly: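 Plate incorporation test, S. Typhimurium TA98 (and TA100), with or without Aroclor 1254-induced rat liver S9 (10% vol/vol). Compound dissolved in sterile water, serially diluted to 1–1,000 or 1–500 μg/plate. Positive controls: 2-nitrofluorene and sodium azide without S9, 2-aminoanthracene with S9; water and DMSO vehicle controls. Revertant colonies and background lawn scored; mutagen if mean revertants ≥2-fold solvent control. Single experiment.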
(In general: In the Ames test, an excess of revertant colonies over the control signals mutagenicity.)

Data set [9] in a line: Induction of mutagenicity in Salmonella serovar Typhimurium TA 100 assessed as number of revertant colonies at 10 ug by Ames assay. In kind it is toxicity, Salmonella enterica subsp. enterica serovar Typhimurium. The settings on record: in vivo. Put shortly:
as §1

Data set [10] deals with Leishmania donovani. The data set can be described thus: Antileishmanial activity against Leishmania donovani WR378 infected in golden Syrian hamster assessed as reduction in bone marrow parasitemia at 50 mg/kg/day, po administered for five days. In kind it is functional. The settings on record: 120 h. Put shortly: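 11-day golden hamster VL model adapted from an 8-day method, using L. donovani WR378 metacyclic promastigotes. Dosing was oral, once daily for 5 days. Animals were euthanized on day 11 post-infection. Liver, spleen and femoral bone marrow (flushed with Schneider's medium) were harvested.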

As for `CCOc1cc(NC(=N)c2ccccn2)ccc1-c1ccc(-c2ccc(NC(=N)c3ccccn3)cc2OCC)o1`, the Activity in [1] is 24 mg/dL; in [2], 770 U/L; in data set [4], 80 U/L. Also, in data set [3], the AUC was 0.5 µM·h.

Consider `CC(C)Oc1cc(NC(=N)c2ccccn2)ccc1-c1ccc(-c2ccc(NC(=N)c3ccccn3)cc2OC(C)C)o1`, for which the Activity in data set [5] came out at 142 U/L; in data set [6] it was 79; in data set [8] it was 39; in [9], 148. The result in data set [7] was Active. For the same molecule, the inhibition in vivo at 50 mg/kg/day in [10] is 70%.

What is called AUC is the area under the concentration-time curve, a measure of exposure. For orientation: inhibition in vivo means the relative decrease from the control value, in per cent.
